Results on two compounds are retold here after ChEMBL document CHEMBL5674869, “The Histone Methyltransferase Inhibitor A-366 Uncovers a Role for G9a/GLP in the Epigenetics of Leukemia” (PLoS One, 2015).

The source made the active and inactive calls. No cut-off for these calls is given here.

Test [1] has as its target T1, Histone-lysine N-methyltransferase EHMT2 (Homo sapiens) (UniProt Q96KQ7).
T1 sequence (whole entry): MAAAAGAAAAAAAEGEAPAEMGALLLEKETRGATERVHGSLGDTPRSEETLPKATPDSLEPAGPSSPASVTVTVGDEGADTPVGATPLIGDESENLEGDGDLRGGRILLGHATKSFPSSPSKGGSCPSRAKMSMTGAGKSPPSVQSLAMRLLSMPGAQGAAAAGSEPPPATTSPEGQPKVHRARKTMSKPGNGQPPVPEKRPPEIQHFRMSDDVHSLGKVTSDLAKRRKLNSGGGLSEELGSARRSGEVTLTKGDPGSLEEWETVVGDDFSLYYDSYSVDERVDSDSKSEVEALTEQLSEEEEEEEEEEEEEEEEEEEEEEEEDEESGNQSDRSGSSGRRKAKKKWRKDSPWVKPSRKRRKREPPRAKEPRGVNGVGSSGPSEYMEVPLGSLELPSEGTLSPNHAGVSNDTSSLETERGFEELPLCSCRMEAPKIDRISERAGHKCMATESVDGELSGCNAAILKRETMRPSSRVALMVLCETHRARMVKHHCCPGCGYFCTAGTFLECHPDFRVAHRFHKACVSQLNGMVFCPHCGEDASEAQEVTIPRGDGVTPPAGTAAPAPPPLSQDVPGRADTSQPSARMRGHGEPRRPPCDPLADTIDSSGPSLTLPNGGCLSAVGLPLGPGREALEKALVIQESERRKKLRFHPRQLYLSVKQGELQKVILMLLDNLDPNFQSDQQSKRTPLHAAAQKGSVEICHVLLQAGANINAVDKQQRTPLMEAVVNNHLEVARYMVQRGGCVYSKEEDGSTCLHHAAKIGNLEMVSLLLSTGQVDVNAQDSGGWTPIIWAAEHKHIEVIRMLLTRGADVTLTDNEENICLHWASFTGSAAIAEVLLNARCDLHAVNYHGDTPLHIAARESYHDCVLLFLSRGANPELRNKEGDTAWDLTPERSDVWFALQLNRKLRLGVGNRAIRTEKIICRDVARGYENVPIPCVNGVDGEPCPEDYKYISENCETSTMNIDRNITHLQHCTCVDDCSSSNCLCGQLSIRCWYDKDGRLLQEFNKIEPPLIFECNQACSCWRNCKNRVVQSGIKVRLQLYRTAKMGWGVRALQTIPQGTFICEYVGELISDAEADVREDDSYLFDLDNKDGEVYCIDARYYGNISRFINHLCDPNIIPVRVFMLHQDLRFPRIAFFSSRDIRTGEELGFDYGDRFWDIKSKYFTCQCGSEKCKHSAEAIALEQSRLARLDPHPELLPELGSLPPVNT
In words: Inhibition of G9a in human PC-3 cells assessed as decrease in total H3 levels at 10 uM by In cell Western assay. It counts as cell-based. The essentials:
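PC-3 cells (5,000/well) adhered overnight, then treated in triplicate with DMSO or compound over a concentration range for 72 h at 37 °C, 5% CO2. Cells fixed in 3% formaldehyde, blocked in 1% BSA and co-stained 4 h for H3K9me2 (1:500) and total H3 (1:1000). Fluorescent secondaries read by Odyssey: 800 nm H3K9me2, 700 nm total H3.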

The next test concerns MDA-MB-231. In words: Antiproliferative activity against human MDA-MB-231 cells assessed as effect on colony formation at 0.1 to 10 uM after 14 days by crystal violet staining based clonogenic assay. As to conditions: dose 0.1-10 µM, time 14.0 day. It counts as functional, cell-based. The essentials: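 Clonogenic assay: 500 live cells per well were seeded into six-well plates in drug-free medium. Compound diluted in culture medium was added 24 h later. Cells were cultured at 37°C, then fixed and stained with 0.2% crystal violet. Colonies were counted on an automated colony counter.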

For test [2], the system named is MOLT-16. In words: Antiproliferative activity against human MOLT-16 cells at EC50 after 5 days by Cell-Titer-Glo assay. The following applies: time 5.0 day. The class given is functional, cell-based. The procedure, abridged:
(§1)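 ATCC tumor lines were grown in their recommended media with 10% FBS and STR-authenticated. Cells were exposed to compound for the stated number of days. Viable cells were read by CellTiter-Glo endpoint. Inhibition was the ratio of treated to untreated wells, with cell-free wells set as 100% inhibition. The EC50 was taken from the dose response.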

Test [3] concerns MOLT-16. The test can be described thus: Antiproliferative against human MOLT-16 cells after 5 days by Cell-Titer Glo assay. The class given is functional, cell-based. The following applies: MOLT-16, 120 h. The procedure, abridged:
as §1

The subject of another test is L-363. In words: Antiproliferative against human L-363 cells after 5 days by Cell-Titer Glo assay. It counts as functional, cell-based. The following applies: L-363, 120 h. The procedure, abridged: as §1
The next test relates to KMS-12-BM. The test can be described thus: Antiproliferative against human KMS-12-BM cells after 5 days by Cell-Titer Glo assay. It counts as functional, cell-based. The following applies: 120 h. The essentials:
as §1

The next test relates to Kasumi 1. In words: Antiproliferative against human Kasumi-1 cells after 5 days by Cell-Titer Glo assay. The class given is functional, cell-based. The following applies: Kasumi 1, 120 h. The procedure, abridged: as §1
For another test, the system named is MV4-11. In words: Antiproliferative against human MV4-11 cells after 5 days by Cell-Titer Glo assay. The class given is functional, cell-based. The following applies: MV4-11, 120 h. The procedure, abridged: as §1
In the next test the test system is CWR22R. In words: Antiproliferative against human 22RV1 cells after 5 days by Cell-Titer Glo assay. The following applies: 22Rv1, 120 h. It counts as functional, cell-based. The essentials: as §1
A further test relates to LN-229. In words: Antiproliferative against human LN-229 cells after 5 days by Cell-Titer Glo assay. It counts as functional, cell-based. As to conditions: LN-229, 120 h. The procedure, abridged:
as §1

Another test has as its system SK-BR-3. The test can be described thus: Antiproliferative against human SK-BR-3 cells after 5 days by Cell-Titer Glo assay. The class given is functional, cell-based. The following applies: SK-BR-3, 120 h. The essentials:
as §1

A further test concerns NCI-H1975. The test can be described thus: Antiproliferative against human NCI-H1975 cells after 5 days by Cell-Titer Glo assay. The following applies: NCI-H1975, 120 h. It counts as functional, cell-based. The essentials:
as §1

In the next test the test system is Calu-1. In words: Antiproliferative against human Calu-1 cells after 5 days by Cell-Titer Glo assay. The following applies: Calu-1, 120 h. It counts as functional, cell-based. The essentials:
as §1

The next test deals with NCI-H358. The test can be described thus: Antiproliferative against human NCI-H358 cells after 5 days by Cell-Titer Glo assay. It counts as functional, cell-based. As to conditions: NCI-H358, 120 h. The essentials:
as §1

The next test relates to NCI-H441. In words: Antiproliferative against human NCI-H441 cells after 5 days by Cell-Titer Glo assay. The class given is functional, cell-based. The following applies: NCI-H441, 120 h. The procedure, abridged: as §1
In a further test the test system is NCI-H522. The test can be described thus: Antiproliferative against human NCI-H522 cells after 5 days by Cell-Titer Glo assay. As to conditions: NCI-H522, 120 h. It counts as functional, cell-based. The essentials: as §1
The subject of a further test is NCI-H661. In words: Antiproliferative against human NCI-H661 cells after 5 days by Cell-Titer Glo assay. It counts as functional, cell-based. The following applies: NCI-H661, 120 h. The procedure, abridged:
as §1

In the next test the test system is G-401. In words: Antiproliferative against human G-401 cells after 7 days by Cell-Titer Glo assay. As to conditions: G-401, 168 h. It counts as functional, cell-based. The essentials: as §1
Test [4] deals with T1, Histone-lysine N-methyltransferase EHMT2 (Homo sapiens). The test can be described thus: Inhibition of G9a in human PC-3 cells assessed as decrease in H3K9me2 levels after 72 hrs by Western blot analysis.
The test system of the next test is HL-60 (human). In words: Induction of cell cycle arrest in human HL-60 cells assessed as increase in G1 phase cells after 4 days by propidium iodide staining based flow cytometry. The following applies: time 4.0 day.

For `COc1cc2c(cc1OCCCN1CCCC1)N=C(N)C21CCC1`, in test [1], the inhibition result was “inactive”. Moreover, the result with MDA-MB-231 and with MOLT-16 [2] was inactive. Besides, the EC50 with MOLT-16 [3], with L-363, in the test with KMS-12-BM, with Kasumi 1, in the test on MV4-11 and in the test with CWR22R was more than 10 µM in each case. Moreover, the EC50 with LN-229, in the test with SK-BR-3, with NCI-H1975, in the test on Calu-1, in the test with NCI-H358 and with NCI-H441 was more than 10 µM each time. For the same compound, the EC50 in the test with NCI-H522, in the test with NCI-H661 and in the test on G-401 was more than 10 µM each time. Besides, the inhibition result in test [4] is “Dose-Dependent Effect”. For the same compound, the result in the test with HL-60 (human) was Active.
Turning to `COc1cc2c(NC3CCN(C(C)C)CC3)nc(C3CCCCC3)nc2cc1OCCCN1CCCC1`, the inhibition result in test [1] and in test [4] was “Active” throughout. Moreover, the outcome in the test on MOLT-16 [2] was Active. Besides, the EC50 with MOLT-16 [3] came to 0.2 µM; with L-363, 3.9 µM; with KMS-12-BM it was 4.4 µM; with Kasumi 1, 1.1 µM; in the test with MV4-11, 1.7 µM; in the test on CWR22R, 0.2 µM. The concentration giving a half-maximal response (EC50) in the test with LN-229 was 0.5 µM; in the test with SK-BR-3 it was 0.6 µM; in the test with NCI-H1975, more than 10 µM; in the test on Calu-1, 1.3 µM; in the test with NCI-H358, 4.3 µM; in the test on NCI-H441 it was 8.7 µM. The EC50 in the test with NCI-H522 was 1.5 µM; with NCI-H661, 4.9 µM; in the test on G-401, 0.4 µM.
